PMC5356508 (Bioconjugate chemistry, 2016)
“And” between values parts separate entries of the source, which are not always exact repeats. Equal values may be shown once. Read-outs that look alike come from different tables or passages of the source. Values belong to the compound of their own block, whether it stands above or below them.

Experiments:
[1] = Accumulation of paclitaxel in solid tumors; type: in vivo, B16/F10 tumor-bearing C57BL/6 mice; details: C57BL/6, mouse, tumor homogenate, iv, 2.5 mg/kg
[2] = system: A2780 human ovarian cancer cell line; details: cited from earlier work
B16/F10 melanoma = assay: Treatment of tumor-burdened mice; type: in vivo, C57BL/6 mice; details: treated days 0, 2, 5, 7, after 9 days
Outline: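 B16/F10 melanoma cells were implanted in C57BL/6 mice and grown to tumours of about 500 mm3. Groups of n=4 were injected on days 0, 2, 5 and 7 with native drug (2.5 or 40 mg/kg), nanoparticle formulations (2.5 mg/kg drug equivalent) or PBS control. Tumour volume was measured over time, and the % decrease versus control was taken at day 9.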

[3] = system: A2780 human ovarian cancer cell line; assay: Antiproliferative assay; type: cell-based
[4] = Hydrolytic release of paclitaxel by compound 4 in buffer; type: physicochemical; details: 3:1 methanol/PBS buffer pH 7.4; pseudo 1st order kinetics
Outline: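 Test compound stock in methanol was mixed with 1 M PBS pH 7.4 (3:1 methanol:buffer) in a sealed, stirred vial. Aliquots were taken at 0 min and from 30 to 1440 min. Parent and released drug were quantified by C18 reverse-phase HPLC (gradient from 1:1 MeOH:H2O to 100% MeOH, 1 mL/min) against standard curves of both compounds.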

[5] = Pharmacokinetics: whole blood paclitaxel levels in tumor burdened mice; type: in vivo, B16/F10 tumor burdened C57Bl/6 mice; details: 5 μg injected, ELISA, Figure 3A
[6] = Release of paclitaxel in bicarbonate buffer without or with dithiothreitol; type: physicochemical
[7] = Generation of paclitaxel in rabbit whole blood; type: in vitro ADME; details: without BME

concentration at 24 h [1]: 5 ng/mL
SMILES: CC(=O)O[C@H]1C(=O)[C@@]2(C)[C@H]([C@H](OC(=O)c3ccccc3)[C@]3(O)C[C@H](OC(=O)[C@H](O)[C@@H](NC(=O)c4ccccc4)c4ccccc4)C(C)=C1C3(C)C)[C@]1(OC(C)=O)CO[C@@H]1C[C@@H]2O [paclitaxel]
IC50 [2]: 15 ± 1 nM
Response: Decrease in Tumor Volume vs Control (B16/F10 melanoma; Paclitaxel dose 2.5 mg/kg): −24%
Response: Decrease in Tumor Volume vs Control (B16/F10 melanoma; Paclitaxel dose 40 mg/kg): −68%

IC50 [3]: 6.6 ± 1.7 nM
SMILES: CC(=O)OC1C(=O)C2(C)C(O)CC3OCC3(OC(C)=O)C2C(OC(=O)c2ccccc2)C2(O)CC(OC(=O)C(OC(=O)CCC(=O)OCOC(=O)CCCCC3CCSS3)C(NC(=O)c3ccccc3)c3ccccc3)C(C)=C1C2(C)C (stereo not shown) [Compound 6, ((5-(1,2-dithiolan-3-yl)pentanoyl)oxy)methyl paclitaxel-2′-yl succinate]

IC50 [3]: 4.5 ± 0.4 nM
half-life of hydrolysis to paclitaxel [4]: 3.2 h
SMILES: CC(=O)OC1C(=O)C2(C)C(OC(=O)OCOC(=O)CCCCC3CCSS3)CC3OCC3(OC(C)=O)C2C(OC(=O)c2ccccc2)C2(O)CC(OC(=O)C(O)C(NC(=O)c3ccccc3)c3ccccc3)C(C)=C1C2(C)C (stereo not shown) [Compound 4, (7-O-Paclitaxelcarbonyloxy)methyl 5-(1,2-dithiolan-3-yl)pentanoate]

IC50 [3]: 34 ± 18 nM
Percent conversion to paclitaxel ([6]; Buffer + 3-fold excess DTT, 1 h (60 min)): 90%
Percent conversion to paclitaxel ([6]; Buffer, incubation 0 h): 0.3%
Percent conversion to paclitaxel ([6]; Buffer, incubation 1 h): 4.1%
Percent conversion to paclitaxel ([6]; Buffer, incubation 4 h): 4%
Percent conversion to paclitaxel ([6]; Buffer, incubation 48 h): 14.4%
Percent conversion to paclitaxel ([6]; Buffer, incubation 72 h): 50% and 50.4%
SMILES: CC(=O)O[C@H]1C(=O)[C@]2(C)[C@@H](OC(=O)OCc3ccc(SSc4ccccn4)cc3)C[C@H]3OC[C@@]3(OC(C)=O)[C@H]2[C@H](OC(=O)c2ccccc2)[C@]2(O)C[C@H](OC(=O)[C@H](O)[C@@H](NC(=O)c3ccccc3)c3ccccc3)C(C)=C1C2(C)C [Compound 5]
release of paclitaxel in the circulation (in words) [5]: rapidly degraded to the paclitaxel parent in the circulation
Conversion to paclitaxel in rabbit whole blood (in words) [7]: completely converted to paclitaxel essentially immediately
